Experiment [1] relates to Nucleic Acid. Nature of the experiment: Binding affinity to salmon sperm DNA assessed as change in melting temperature at 10 uM under high salt concentration by spectrophotometry. It is filed as nucleic-acid assay. The note with it: Salmonidae. The gist of the method: (§1)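 Salmon sperm DNA at 20 µg/ml was treated with 10 µM compound at high (physiological) or low salt; the low-salt buffer was 7.5 mM NaH₂PO₄, 1 mM EDTA, pH 7.0. Cuvettes were heated from 37 to 98 °C with A260 read every degree. Tm change is in °C, SD from three independent experiments.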

The subject of experiment [2] is Nucleic Acid. The experiment in a line: Binding affinity to salmon sperm DNA assessed as change in melting temperature at 10 uM under low salt concentration by spectrophotometry. It is filed as nucleic-acid assay. The note with it: Salmonidae. The gist of the method:
as §1

The test system of experiment [3] is HCT-116. The experiment in a line: Cytotoxicity against human HCT116 cells after 96 hrs by MTT assay. It is filed as functional, cell-based. The following applies: HCT-116, 96 h. The gist of the method:
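HCT116 cells were grown in RPMI 1640 with 10% FCS and 2 mM L-glutamine, seeded at 2 × 10³ cells/well, 37 °C, 5% CO₂. Drug exposure was continuous for 4 days at 37 °C. MTT was then added for 4 h and formazan dissolved in DMSO for OD reading. IC50 is 50% OD drop relative to untreated and/or vehicle cells. At least three repeats.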
(Tetrazolium assays rely on reduction of a dye to a coloured formazan, in cell work by metabolically active cells.)

Experiment [4] deals with HCT-116. Nature of the experiment: Cytotoxicity against human HCT116 cells after 24 hrs by MTT assay. It is filed as functional, cell-based. The following applies: HCT-116, 24 h. The gist of the method:
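HCT116 cells were kept in RPMI 1640 with 10% FCS and 2 mM L-glutamine, plated at 2 × 10³ cells/well, 37 °C, 5% CO₂. Drug was given for 24 h, then removed, and cells regrew 3 days in fresh medium. Read-out was MTT for 4 h, formazan dissolved in DMSO, OD read. IC50 is 50% OD reduction vs untreated/vehicle controls. At least three repeats.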

Experiment [5] addresses NAD(P)H dehydrogenase [quinone] 1 (Homo sapiens, UniProt P15559). Nature of the experiment: Inhibition of human recombinant NQO1 by spectrophotometry.
For experiment [6], the target named is T1, Ribosyldihydronicotinamide dehydrogenase [quinone] (Homo sapiens, UniProt P16083).
T1 sequence (P16083 whole entry): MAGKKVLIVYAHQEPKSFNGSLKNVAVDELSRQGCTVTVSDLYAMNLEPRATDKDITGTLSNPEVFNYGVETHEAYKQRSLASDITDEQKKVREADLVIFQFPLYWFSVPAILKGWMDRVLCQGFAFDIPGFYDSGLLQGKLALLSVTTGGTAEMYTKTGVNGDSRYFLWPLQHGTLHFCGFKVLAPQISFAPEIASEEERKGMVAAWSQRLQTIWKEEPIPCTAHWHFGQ
The experiment in a line: Inhibition of human recombinant NQO2 by spectrophotometry. The gist of the method: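 Recombinant human NQO2 was diluted in 50 mM phosphate to give about 0.1 absorbance/min. Reaction mix: 50 mM phosphate pH 7.4 with 200 µM NRH as cofactor, 40 µM DCPIP and inhibitor in DMSO (1.0% v/v final), 37 °C. DCPIP reduction was followed at 600 nm.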

Experiment [7] deals with Nucleic Acid. Nature of the experiment: Binding affinity to salmon sperm DNA assessed as melting temperature at 10 uM under low salt concentration by spectrophotometry. It is filed as nucleic-acid assay. The following applies: Salmonidae.

For 16 compounds, ΔTm, IC50 and Tm results are on record in ChEMBL document CHEMBL1159058, “Triazoloacridin-6-ones as novel inhibitors of the quinone oxidoreductases NQO1 and NQO2” (Bioorg Med Chem, 2010).

NAD(P)H dehydrogenase [quinone] 1, sequence (P15559 whole entry): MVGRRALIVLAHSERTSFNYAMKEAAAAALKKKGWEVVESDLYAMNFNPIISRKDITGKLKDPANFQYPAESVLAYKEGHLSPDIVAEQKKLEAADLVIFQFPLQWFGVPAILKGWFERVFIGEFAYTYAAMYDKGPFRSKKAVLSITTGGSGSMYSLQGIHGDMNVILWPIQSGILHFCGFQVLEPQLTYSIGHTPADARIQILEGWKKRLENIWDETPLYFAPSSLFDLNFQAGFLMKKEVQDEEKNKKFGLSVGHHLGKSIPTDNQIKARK

In the case of `COc1ccc2c(c1)c(=O)c1c(NCCc3ccccc3)ccc3nnn2c31`, the results for the thermal shift (ΔTm) in the experiment with Nucleic Acid [1] and with Nucleic Acid [2] were 0.08 °C and 1.7 °C, respectively. For the same compound, the IC50 turned out to be 0.711 µM in the experiment with HCT-116 [3], 12.5 µM with HCT-116 [4], 3.93 µM in experiment [5] and 0.35 µM in experiment [6].

`COc1ccc2c(c1)c(=O)c1c(NCCCO)ccc3nnn2c31`: the results for the thermal shift (ΔTm) in the experiment with Nucleic Acid [1] and in the experiment with Nucleic Acid [2] were 0.19 °C and 3.2 °C, respectively. The results for the IC50 (with HCT-116 [3]; in the experiment with HCT-116 [4]; in experiment [6]) were 0.627 µM, 1.5 µM and 0.517 µM, respectively.

For the compound `COc1cccc2c1C(=O)c1c(O)c3c(c(O)c1C2=O)C[C@@](O)(C(=O)CO)C[C@@H]3O[C@H]1C[C@H](N)[C@H](O)[C@H](C)O1`, the Tm in the experiment with Nucleic Acid [7] is 88 °C. The shift in melting temperature (ΔTm) with Nucleic Acid [2] came to 8 °C.

As to `COc1ccc2c(c1)c(=O)c1c(NCCN(C)C)ccc3nnn2c31`, the ΔTm with Nucleic Acid [1] was 0.08 °C; in the experiment on Nucleic Acid [2], 2.9 °C. Also, the Tm with Nucleic Acid [7] was found to be 83 °C. The half-inhibitory concentration (IC50) in the experiment with HCT-116 [3] came out at 0.333 µM; with HCT-116 [4] it was 1 µM; in experiment [5], 0.111 µM; in experiment [6], 1.33 µM.

Take `CN(C)CCNc1ccc2nnn3c4ccc(F)cc4c(=O)c1c23`: the shift in melting temperature (ΔTm) in the experiment with Nucleic Acid [1] turned out to be 0.03 °C; in the experiment with Nucleic Acid [2] it was 2.6 °C. Moreover, the half-inhibitory concentration (IC50) is 0.465 µM with HCT-116 [3], 1.2 µM in the experiment on HCT-116 [4] and 0.783 µM in experiment [6].

As for `CC(C)CCNc1ccc2nnn3c4ccccc4c(=O)c1c23`, the ΔTm in the experiment on Nucleic Acid [1] is 0.23 °C; with Nucleic Acid [2], 2 °C. In addition, the IC50 was 0.815 µM in the experiment on HCT-116 [3], 3.2 µM in the experiment on HCT-116 [4] and 0.427 µM in experiment [6].

On to `CN(C)CCNc1ccc2nnn3c4ccc(Br)cc4c(=O)c1c23`, for which the ΔTm in the experiment with Nucleic Acid [1] was determined as 0.2 °C; in the experiment with Nucleic Acid [2] it was 2.6 °C. In addition, the IC50 in the experiment with HCT-116 [3] came out at 0.495 µM; in the experiment with HCT-116 [4] it was 1.6 µM; in experiment [6] it was 1.48 µM.

Take `CC(C)CCNc1ccc2nnn3c4ccc(Br)cc4c(=O)c1c23`: the thermal shift (ΔTm) turned out to be 0.09 °C with Nucleic Acid [1] and 1.9 °C in the experiment with Nucleic Acid [2]. Also, the 50% inhibitory concentration (IC50) in the experiment with HCT-116 [3] is 7 µM; in the experiment with HCT-116 [4] it was 27 µM; in experiment [6], 0.767 µM.

`COc1ccc2c(c1)c(=O)c1c(NCC[N+](C)(C)[O-])ccc3nnn2c31`: the ΔTm in the experiment on Nucleic Acid [1] is 0.3 °C; in the experiment with Nucleic Acid [2], 0.15 °C. Further, the Tm in the experiment on Nucleic Acid [7] was found to be 80 °C. The IC50 with HCT-116 [3] is 18.8 µM; in the experiment with HCT-116 [4], 57 µM; in experiment [6], 0.098 µM.

Take `CN(C)CCNc1ccc2nnn3c4ccccc4c(=O)c1c23`: the values for the ΔTm in the experiment on Nucleic Acid [1] and in the experiment on Nucleic Acid [2] were 0.33 °C and 1.7 °C, respectively. Also, the IC50 came out at 12.4 µM in the experiment with HCT-116 [3], 20.5 µM in the experiment on HCT-116 [4], 1.8 µM in experiment [5] and 1.83 µM in experiment [6].

For `O=c1c2ccccc2n2nnc3ccc(NCCc4ccccc4)c1c32`, the values for the ΔTm in the experiment with Nucleic Acid [1] and in the experiment with Nucleic Acid [2] were 0.31 °C and 1.7 °C, respectively. Besides, the concentration for half-maximal inhibition (IC50) with HCT-116 [3] was 0.803 µM; in the experiment with HCT-116 [4], 3.5 µM; in experiment [5], 3.28 µM; in experiment [6], 0.567 µM.

For the compound `O=c1c2ccccc2n2nnc3ccc(NCCCO)c1c32`, the ΔTm with Nucleic Acid [1] was 1.48 °C; with Nucleic Acid [2], 3 °C. Besides, the IC50 amounted to 0.63 µM in the experiment with HCT-116 [3], 0.99 µM in the experiment with HCT-116 [4] and 0.483 µM in experiment [6].

Take `C[N+](C)([O-])CCNc1ccc2nnn3c4ccc(Br)cc4c(=O)c1c23`: the values for the shift in melting temperature (ΔTm) in the experiment on Nucleic Acid [1] and in the experiment with Nucleic Acid [2] were 0.45 °C and 0.1 °C, respectively. In addition, the IC50 in the experiment with HCT-116 [3] came to 12 µM; in the experiment on HCT-116 [4] it was 48 µM; in experiment [6] it was 0.117 µM.

As to `C[N+](C)([O-])CCNc1ccc2nnn3c4ccccc4c(=O)c1c23`, the ΔTm in the experiment on Nucleic Acid [1] came to 0.22 °C; in the experiment with Nucleic Acid [2] it was 0.5 °C. In addition, the half-maximal inhibitory concentration (IC50) in the experiment on HCT-116 [3] was determined as 23.8 µM; in the experiment on HCT-116 [4], 80 µM; in experiment [6] it was 0.167 µM.

With `O=c1c2cc(Br)ccc2n2nnc3ccc(NCCCO)c1c32`, the thermal shift (ΔTm) amounted to 0.42 °C in the experiment with Nucleic Acid [1] and 3 °C in the experiment with Nucleic Acid [2]. The IC50 in the experiment with HCT-116 [3] is 0.715 µM; in the experiment with HCT-116 [4], 2.8 µM; in experiment [6] it was 0.987 µM.

`COc1ccc(Nc2ccc3nnn4c5ccccc5c(=O)c2c34)cc1`: the thermal shift (ΔTm) stood at 0.19 °C with Nucleic Acid [1] and 0.2 °C in the experiment on Nucleic Acid [2]. Further, the results for the half-inhibitory concentration (IC50) (with HCT-116 [3]; in the experiment with HCT-116 [4]; in experiment [6]) were 0.63 µM, 1.9 µM and 0.098 µM, respectively.

As a reminder, the ΔTm is the shift of the melting midpoint relative to a reference. One may read the IC50 as the concentration that gives 50% inhibition.
